Assay results published in ChEMBL document CHEMBL2429772, “Selective arylsulfonamide inhibitors of ADAM-17: hit optimization and activity in ovarian cancer cell models” (J Med Chem, 2013).

Key:
[1] = target: Matrix metalloproteinase-9 (Homo sapiens, UniProt P14780); experiment: Inhibition of recombinant human MMP-9 using Mca-Lys-Pro-Leu-Gly-Leu-Dap(Dnp)-Ala-Arg-NH2 as substrate incubated for 4 hrs measured every 15 secs for 20 mins by fluorimetric assay
How it was run: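 Pro-MMP-9 was activated with 1 mM APMA for 1 h at 37 °C and used at 1.3 nM final. Inhibitor was incubated with enzyme for 4 h at 25 °C in Tris 50 mM pH 7.5, NaCl 150 mM, CaCl2 10 mM, 0.05% Brij-35, 1% DMSO. Substrate was at 2 µM final, ex 325/em 400 nm, in duplicate. IC50 was obtained from vi/vo = 1/(1+[I]/IC50).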

[2] = target: T1, Disintegrin and metalloproteinase domain-containing protein 10 (Homo sapiens, UniProt O14672); experiment: Inhibition of recombinant human ADAM-10 using Mca-Lys-Pro-Leu-Gly-Leu-Dap(Dnp)-Ala-Arg-NH2 as substrate incubated for 1 hr measured every 15 secs for 20 mins by fluorimetric assay
T1 sequence (O14672 whole entry): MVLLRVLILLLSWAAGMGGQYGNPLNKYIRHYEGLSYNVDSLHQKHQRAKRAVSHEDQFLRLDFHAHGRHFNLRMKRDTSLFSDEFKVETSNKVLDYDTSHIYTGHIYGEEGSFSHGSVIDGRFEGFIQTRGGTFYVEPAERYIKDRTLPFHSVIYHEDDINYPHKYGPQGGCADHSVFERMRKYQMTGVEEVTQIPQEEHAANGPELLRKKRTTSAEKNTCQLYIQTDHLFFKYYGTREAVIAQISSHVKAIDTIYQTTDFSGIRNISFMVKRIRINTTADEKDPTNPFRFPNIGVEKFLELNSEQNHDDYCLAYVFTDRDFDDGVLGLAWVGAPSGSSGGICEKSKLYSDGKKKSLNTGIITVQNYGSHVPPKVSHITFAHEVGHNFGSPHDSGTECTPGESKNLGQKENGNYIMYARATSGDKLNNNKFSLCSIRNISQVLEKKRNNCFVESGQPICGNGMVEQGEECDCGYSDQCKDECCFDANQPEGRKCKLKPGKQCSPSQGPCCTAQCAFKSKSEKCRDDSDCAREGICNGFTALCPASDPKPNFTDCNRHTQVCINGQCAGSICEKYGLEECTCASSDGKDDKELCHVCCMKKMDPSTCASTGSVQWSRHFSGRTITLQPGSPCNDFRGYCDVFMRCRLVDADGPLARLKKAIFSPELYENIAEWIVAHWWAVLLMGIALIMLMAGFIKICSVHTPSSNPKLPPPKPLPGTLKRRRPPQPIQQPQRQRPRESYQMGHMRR
How it was run: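 Enzyme at 20 nM final was preincubated with inhibitor for 1 h at 37 °C in pH 9 buffer (Tris 25 mM, ZnCl2 25 µM, 0.005% Brij-35). Substrate was at 10 µM final. Fluorescence (ex 325/em 400 nm) was followed for initial velocity, in duplicate. IC50 was calculated with vi/vo = 1/(1+[I]/IC50).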

[3] = target: Matrix metalloproteinase-14 (Homo sapiens, UniProt P50281); experiment: Inhibition of recombinant human MMP-14 catalytic domain using Mca-Lys-Pro-Leu-Gly-Leu-Dap(Dnp)-Ala-Arg-NH2 as substrate incubated for 4 hrs measured every 15 secs for 20 mins by fluorimetric assay
How it was run: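 MMP-14 catalytic domain was used at 1.0 nM final with no activation step. It was incubated with inhibitor for 4 h at 25 °C in Tris 50 mM pH 7.5 buffer with NaCl 150 mM, CaCl2 10 mM, 0.05% Brij-35 and 1% DMSO. Substrate was at 2 µM final, ex 325/em 400 nm, duplicate wells. IC50 was fitted by vi/vo = 1/(1+[I]/IC50).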

[4] = target: 72 kDa type IV collagenase (Homo sapiens, UniProt P08253); experiment: Inhibition of recombinant human MMP-2 using Mca-Lys-Pro-Leu-Gly-Leu-Dap(Dnp)-Ala-Arg-NH2 as substrate incubated for 4 hrs measured every 15 secs for 20 mins by fluorimetric assay
Sequence of 72 kDa type IV collagenase (P08253 whole entry): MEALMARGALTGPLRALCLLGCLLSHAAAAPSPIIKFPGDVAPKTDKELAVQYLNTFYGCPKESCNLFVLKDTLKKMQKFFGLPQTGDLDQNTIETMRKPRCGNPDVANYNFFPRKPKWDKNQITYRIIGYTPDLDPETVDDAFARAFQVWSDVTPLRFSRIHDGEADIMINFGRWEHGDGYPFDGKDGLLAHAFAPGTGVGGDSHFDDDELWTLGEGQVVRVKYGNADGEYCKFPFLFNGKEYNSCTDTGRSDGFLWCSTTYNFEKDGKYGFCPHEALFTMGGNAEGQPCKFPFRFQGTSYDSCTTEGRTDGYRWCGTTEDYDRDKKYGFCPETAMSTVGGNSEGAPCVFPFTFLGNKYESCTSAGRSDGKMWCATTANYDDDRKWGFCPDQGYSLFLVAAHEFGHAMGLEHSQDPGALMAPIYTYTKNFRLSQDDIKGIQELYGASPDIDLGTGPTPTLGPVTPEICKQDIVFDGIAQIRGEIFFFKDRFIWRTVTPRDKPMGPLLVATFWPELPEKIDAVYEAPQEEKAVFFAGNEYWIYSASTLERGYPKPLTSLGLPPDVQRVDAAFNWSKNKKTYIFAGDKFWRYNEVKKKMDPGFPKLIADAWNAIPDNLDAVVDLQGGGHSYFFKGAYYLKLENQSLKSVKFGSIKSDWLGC
How it was run: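 Pro-MMP-2 was activated with 2 mM APMA for 1 h at 37 °C and used at 0.56 nM final. It was preincubated with inhibitor for 4 h at 25 °C in Tris 50 mM pH 7.5 buffer containing NaCl, CaCl2, Brij-35 and 1% DMSO. Substrate was at 2 µM final, ex 325/em 400 nm, run in duplicate. IC50 was taken from initial-velocity ratios, vi/vo = 1/(1+[I]/IC50).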

Interstitial collagenase = target: T2, Interstitial collagenase (Homo sapiens, UniProt P03956); experiment: Inhibition of recombinant human MMP-1 using Mca-Lys-Pro-Leu-Gly-Leu-Dap(Dnp)-Ala-Arg-NH2 as substrate incubated for 4 hrs measured every 15 secs for 20 mins by fluorimetric assay
T2 sequence (P03956 whole entry): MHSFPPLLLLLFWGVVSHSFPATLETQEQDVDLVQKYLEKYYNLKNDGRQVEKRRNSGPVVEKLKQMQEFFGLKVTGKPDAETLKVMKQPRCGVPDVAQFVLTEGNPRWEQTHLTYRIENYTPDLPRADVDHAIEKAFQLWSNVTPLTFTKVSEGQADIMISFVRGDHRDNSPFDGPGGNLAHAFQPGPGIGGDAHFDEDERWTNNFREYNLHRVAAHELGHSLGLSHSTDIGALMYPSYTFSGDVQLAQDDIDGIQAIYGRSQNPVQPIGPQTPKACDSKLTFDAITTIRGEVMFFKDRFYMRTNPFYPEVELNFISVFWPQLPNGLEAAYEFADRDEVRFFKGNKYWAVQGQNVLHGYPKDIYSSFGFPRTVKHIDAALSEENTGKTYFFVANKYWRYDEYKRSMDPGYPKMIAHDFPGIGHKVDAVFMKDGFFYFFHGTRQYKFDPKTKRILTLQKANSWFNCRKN
How it was run: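 Pro-MMP-1 was activated with 2 mM APMA for 2 h at 37 °C. Enzyme (2.0 nM final) was incubated with inhibitor in Tris 50 mM pH 7.5, NaCl 150 mM, CaCl2 10 mM, 0.05% Brij-35, 1% DMSO for 4 h at 25 °C. Substrate was added at 2 µM final. Fluorescence (ex 325/em 400 nm) was read for initial rates, in duplicate. IC50 came from vi/vo = 1/(1+[I]/IC50).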

[5] = target: T3, Disintegrin and metalloproteinase domain-containing protein 17 (Homo sapiens, UniProt P78536); experiment: Inhibition of recombinant human ADAM-17 using Mca-Lys-Pro-Leu-Gly-Leu-Dap(Dnp)-Ala-Arg-NH2 as substrate incubated for 30 mins measured every 15 secs for 20 mins by fluorimetric assay
T3 sequence (P78536 whole entry, the tested form may be a part): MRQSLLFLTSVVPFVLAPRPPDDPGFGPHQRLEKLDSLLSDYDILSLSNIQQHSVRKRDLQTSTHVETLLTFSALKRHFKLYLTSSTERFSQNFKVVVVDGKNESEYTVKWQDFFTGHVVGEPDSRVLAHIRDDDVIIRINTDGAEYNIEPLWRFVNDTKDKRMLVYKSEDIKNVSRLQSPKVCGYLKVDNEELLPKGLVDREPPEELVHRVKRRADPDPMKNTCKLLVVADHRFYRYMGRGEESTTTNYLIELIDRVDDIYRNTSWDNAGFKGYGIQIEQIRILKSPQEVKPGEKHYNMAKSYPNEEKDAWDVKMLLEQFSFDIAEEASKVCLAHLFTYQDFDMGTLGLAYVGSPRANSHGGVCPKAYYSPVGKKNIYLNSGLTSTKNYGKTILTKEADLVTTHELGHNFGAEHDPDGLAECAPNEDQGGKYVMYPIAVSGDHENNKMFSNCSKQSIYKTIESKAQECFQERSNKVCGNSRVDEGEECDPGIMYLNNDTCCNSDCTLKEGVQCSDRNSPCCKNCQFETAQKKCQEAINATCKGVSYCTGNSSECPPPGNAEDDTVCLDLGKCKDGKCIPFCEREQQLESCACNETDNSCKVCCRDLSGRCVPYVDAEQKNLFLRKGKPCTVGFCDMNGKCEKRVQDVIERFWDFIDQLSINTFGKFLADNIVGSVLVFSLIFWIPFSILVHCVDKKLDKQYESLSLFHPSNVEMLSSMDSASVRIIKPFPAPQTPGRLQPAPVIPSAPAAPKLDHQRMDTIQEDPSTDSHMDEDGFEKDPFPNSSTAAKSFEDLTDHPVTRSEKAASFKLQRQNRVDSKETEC
How it was run: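 Enzyme at 5 nM final was preincubated with inhibitor for 30 min at 37 °C in Tris 25 mM pH 9, ZnCl2 25 µM, 0.005% Brij-35. Substrate was at 2 µM final. Fluorescence increase (ex 325/em 400 nm) gave initial rates, in duplicate. IC50 was derived from vi/vo = 1/(1+[I]/IC50).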

[6] = target: T3, Disintegrin and metalloproteinase domain-containing protein 17; experiment: Inhibition of ADAM-17 in human SKOV3 cells transfected with luciferase gene assessed as inhibition of pervanadate-induced sALCAM release incubated for 30 mins prior to pervanadate induction measured after 90 mins by ELISA; format: cell-based, SK-OV-3
A2780 = experiment: Cytotoxicity against human A2780 cells assessed as cell viability at 0.01 to 10 uM after 24 to 72 hrs by MTT assay; format: cell-based; settings: a2780, 10 µM
[7] = Cytotoxicity against human A2774 cells assessed as cell viability at 0.01 to 10 uM after 24 to 72 hrs by MTT assay; format: cell-based; settings: a2774, 10 µM
SK-OV-3 = experiment: Cytotoxicity against human SKOV3 cells transfected with luciferase gene assessed as cell viability at 0.01 to 10 uM after 24 to 72 hrs by MTT assay; format: cell-based; settings: sk-ov-3, 10 µM
[8] = target: T3, Disintegrin and metalloproteinase domain-containing protein 17; experiment: Inhibition of ADAM-17 in human A2780 cells assessed as inhibition of EGF-induced sALCAM release incubated for 30 mins prior to EGF induction measured after 18 hrs by ELISA; format: cell-based
[9] = target: T3, Disintegrin and metalloproteinase domain-containing protein 17; experiment: Inhibition of ADAM-17 in human A2780 cells assessed as inhibition of pervanadate-induced sALCAM release incubated for 30 mins prior to pervanadate induction measured after 90 mins by ELISA; format: cell-based
[10] = target: T3, Disintegrin and metalloproteinase domain-containing protein 17; experiment: Inhibition of ADAM-17 in human SKOV3 cells transfected with luciferase gene assessed as inhibition of EGF-induced sALCAM release incubated for 30 mins prior to EGF induction measured after 18 hrs by ELISA; format: cell-based, SK-OV-3
[11] = target: T3, Disintegrin and metalloproteinase domain-containing protein 17; experiment: Inhibition of ADAM-17 in human A2774 cells assessed as inhibition of EGF-induced sALCAM release incubated for 30 mins prior to EGF induction measured after 18 hrs by ELISA; format: cell-based
[12] = target: T3, Disintegrin and metalloproteinase domain-containing protein 17; experiment: Inhibition of ADAM-17 in human A2774 cells assessed as inhibition of pervanadate-induced sALCAM release incubated for 30 mins prior to pervanadate induction measured after 90 mins by ELISA; format: cell-based

Sequence of Matrix metalloproteinase-9 (P14780 whole entry): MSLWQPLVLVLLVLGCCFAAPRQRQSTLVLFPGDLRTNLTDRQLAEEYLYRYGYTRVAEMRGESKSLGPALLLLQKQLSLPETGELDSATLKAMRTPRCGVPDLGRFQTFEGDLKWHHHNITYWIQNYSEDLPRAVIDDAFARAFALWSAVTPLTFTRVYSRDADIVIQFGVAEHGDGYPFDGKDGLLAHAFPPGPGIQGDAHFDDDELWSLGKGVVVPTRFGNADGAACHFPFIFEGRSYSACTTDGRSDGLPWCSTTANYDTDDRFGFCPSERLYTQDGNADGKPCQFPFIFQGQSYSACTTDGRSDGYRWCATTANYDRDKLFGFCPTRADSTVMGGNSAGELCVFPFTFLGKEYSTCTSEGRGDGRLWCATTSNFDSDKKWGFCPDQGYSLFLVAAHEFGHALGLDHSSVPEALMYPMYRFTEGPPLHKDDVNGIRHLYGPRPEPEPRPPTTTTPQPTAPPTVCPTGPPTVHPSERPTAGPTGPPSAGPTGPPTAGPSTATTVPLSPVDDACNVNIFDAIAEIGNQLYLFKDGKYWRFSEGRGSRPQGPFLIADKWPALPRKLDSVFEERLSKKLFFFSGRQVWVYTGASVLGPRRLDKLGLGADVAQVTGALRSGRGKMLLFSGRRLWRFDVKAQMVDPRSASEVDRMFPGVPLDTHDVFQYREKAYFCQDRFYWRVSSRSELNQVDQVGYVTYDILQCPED

SMILES	IC50 [1]	IC50 [2]	IC50 [3]	IC50 [4]	IC50 (Interstitial collagenase)	IC50 [5]	IC50 [6]	IC50 [8]	IC50 [9]	IC50 [10]	IC50 [11]	IC50 [12]	Activity (A2780)	Activity [7]	Activity (SK-OV-3)
O=C(NCC[C@@H](NS(=O)(=O)c1ccc(OCc2cc(Br)cc(Br)c2)cc1)C(=O)NO)OCc1ccccc1	11000 nM	8200 nM	104000 nM	4100 nM	400000 nM	43 nM	2100 nM	> 10000 nM	825 nM	9520 nM	> 10000 nM	1390 nM	Non-toxic	Non-toxic	Non-toxic
NC(=O)NCCC[C@@H](NS(=O)(=O)c1ccc(OCc2cc(Br)cc(Br)c2)cc1)C(=O)NO					> 500000 nM		58 nM	845 nM	< 10 nM	4270 nM	651 nM	45 nM	Non-toxic	Non-toxic	Non-toxic
O=C(CNS(=O)(=O)c1ccc(OCc2cc(Br)cc(Br)c2)cc1)NO	51000 nM	39000 nM	113000 nM	1750 nM	> 500000 nM	105 nM	5300 nM	> 10000 nM	840 nM	> 10000 nM	> 10000 nM	> 10000 nM	Non-toxic	Non-toxic	Non-toxic

Now from value to compound, other results behind:

IC50 [1]	IC50 [2]	IC50 [3]	IC50 [4]	IC50 (Interstitial collagenase)	IC50 [5]	IC50 [6]	IC50 [8]	IC50 [9]	IC50 [10]	IC50 [11]	IC50 [12]	SMILES	Activity (A2780)	Activity [7]	Activity (SK-OV-3)
4400 nM	300 nM	68000 nM	1440 nM	370000 nM	11 nM	350 nM	10000 nM	349 nM	5640 nM	7630 nM	274 nM	O=C(NCCC[C@@H](NS(=O)(=O)c1ccc(OCc2cc(Br)cc(Br)c2)cc1)C(=O)NO)OCc1ccccc1	Non-toxic	Non-toxic	Non-toxic
						14 nM	1440 nM	< 10 nM	966 nM		26 nM	CC#CCOc1ccc(S(=O)(=O)N[C@H](CCNC(=O)OCc2ccccc2)C(=O)NO)cc1	Non-toxic	Non-toxic	Non-toxic
